This is an account of results in ChEMBL document CHEMBL1125557, “Dihydropyrimidine angiotensin II receptor antagonists” (J Med Chem, 1992).

Several values for one entry are separate records, joined by “and”; a condition that tells them apart may be missing. Equal entries are not always repeated.

For experiment [1], the system named is Rattus norvegicus. Briefly: In vivo antihypertensive activity against spontaneously hypertensive rats after oral administration of 10 uM/Kg dose between 12-18 hours. The class given is functional. Summed up:
(§1)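 Male SHR, surgically prepared, recovered 2 weeks on regular food and water. Low-NaCl diet from 5 days before testing; furosemide 2.5 mg/kg on 3 consecutive days before testing. Compounds given orally as agar suspension. Mean arterial pressure monitored for 24 h; maximum % fall in pressure per 6-h interval, n = 8-10.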

In experiment [2] the test system is Rattus norvegicus. In words: In vivo antihypertensive activity against spontaneously hypertensive rats after oral administration of 10 uM/Kg dose between 6-12 hours. The experiment is classed as functional. Summed up:
as §1

Experiment [3] deals with Rattus norvegicus. In words: In vivo antihypertensive activity against spontaneously hypertensive rats after oral administration of 30 uM/Kg dose between 6-12 hours. The class given is functional. The method in brief:
as §1

The subject of experiment [4] is Rattus norvegicus. In words: In vivo antihypertensive activity against spontaneously hypertensive rats after oral administration of 30 uM/Kg dose between 18-24 hours. The class given is functional. The method in brief: as §1
For experiment [5], the system named is Rattus norvegicus. In words: In vivo antihypertensive activity against spontaneously hypertensive rats after oral administration of 30 umol/kg dose between 0-6 hours. The class given is functional. The method in brief: as §1
Experiment [6] addresses T1, Type-1 angiotensin II receptor B (Rattus norvegicus, UniProt P29089).
T1 sequence (P29089 whole entry): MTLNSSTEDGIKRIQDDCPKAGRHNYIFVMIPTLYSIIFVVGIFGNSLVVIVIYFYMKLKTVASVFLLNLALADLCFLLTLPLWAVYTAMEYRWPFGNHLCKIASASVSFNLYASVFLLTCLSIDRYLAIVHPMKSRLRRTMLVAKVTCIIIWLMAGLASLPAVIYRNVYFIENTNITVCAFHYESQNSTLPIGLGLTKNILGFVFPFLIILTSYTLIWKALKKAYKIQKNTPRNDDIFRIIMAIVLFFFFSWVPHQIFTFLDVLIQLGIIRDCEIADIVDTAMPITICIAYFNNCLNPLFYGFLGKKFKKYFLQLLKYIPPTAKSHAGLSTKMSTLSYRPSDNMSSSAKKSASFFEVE
In words: Inhibition of [125I]- Sar,Ile8-angiotensin II binding to rat adrenal cortical membrane angiotensin II receptor.

Experiment [7] has as its system Rattus norvegicus. Briefly: Compound was tested in vivo for antagonistic activity for the 50% inhibition of AII pressor response in male rats after intravenous administration. The experiment is classed as functional. Summed up: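 Normotensive male rats received three doses of test agent iv, then AII challenge (100 ng/kg iv) 2 min later. ED50 (dose halving the AII pressor response) from simplex curve fit of log dose versus maximum percent inhibition; n = 4.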

For experiment [8], the system named is Rattus norvegicus. Briefly: In vivo antihypertensive activity against spontaneously hypertensive rats after oral administration of 30 uM/Kg dose between 12-18 hours. The experiment is classed as functional. The method in brief: as §1
A further experiment is filed under the species Oryctolagus cuniculus. Briefly: In vitro functional potency by antagonism of angiotensin II induced contraction of isolated rabbit aorta. The method in brief:
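Isolated rabbit aorta contracted by angiotensin II; antagonism expressed as KB (nM, ±SEM).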

In experiment [9] the test system is Rattus norvegicus. Briefly: In vivo antihypertensive activity against spontaneously hypertensive rats after oral administration of 10 uM/Kg dose between 18-24 hours. The experiment is classed as functional. The method in brief:
as §1

In experiment [10] the test system is Rattus norvegicus. In words: In vivo antihypertensive activity against spontaneously hypertensive rats after oral administration of 10 uM/Kg dose between 0-6 hours. The experiment is classed as functional. The method in brief:
as §1

Experiment [11] concerns Rattus norvegicus. Briefly: In vivo antihypertensive activity against spontaneously hypertensive rats after oral administration of 30 uM/Kg dose between 0-6 hours. The experiment is classed as functional. Summed up: as §1
The subject of experiment [12] is Rattus norvegicus. Briefly: In vivo antihypertensive activity against spontaneously hypertensive rats after oral administration of 30 umol/kg dose between 6-12 hours. The experiment is classed as functional. The method in brief:
as §1

Experiment [13] relates to Rattus norvegicus. Briefly: In vivo antihypertensive activity against spontaneously hypertensive rats after oral administration of 10 umol/kg dose between 0-6 hours. The experiment is classed as functional. The method in brief: as §1
Experiment [14] deals with Rattus norvegicus. In words: In vivo antihypertensive activity against spontaneously hypertensive rats after oral administration of 30 umol/kg dose between 12-18 hours. The class given is functional. Summed up: as §1
Experiment [15] relates to Rattus norvegicus. Briefly: In vivo antihypertensive activity against spontaneously hypertensive rats after oral administration of 10 umol/kg dose between 6-12 hours. The class given is functional. The method in brief:
as §1

For experiment [16], the system named is Rattus norvegicus. In words: In vivo antihypertensive activity against spontaneously hypertensive rats after oral administration of 30 umol/kg dose between 18-24 hours. The class given is functional. Summed up: as §1

One may read the Ki as the dissociation constant of the complex between target and ligand, obtained from inhibition or displacement. Low readings indicate tighter binding, high ones weaker binding. As usually defined, the ED50 is the midpoint of the dose-response relation. Read a high ED50 as weaker potency. A word on the Kb: it is the equilibrium dissociation constant of an antagonist, usually derived from a functional assay. A low value points to higher antagonist affinity. On to `CCCCC1=NC(Cl)=C(C(=O)OCC)C(C)N1Cc1ccc(-c2ccccc2-c2nnn[n-]2)cc1.[K+]` (stereo unspecified), for which the “Decrease in blood pressure” value in the experiment with Rattus norvegicus [1] came to 15%; in the experiment with Rattus norvegicus [2], 14%; in the experiment on Rattus norvegicus [3], 20%; with Rattus norvegicus [4], 20%; in the experiment on Rattus norvegicus [5] it was 23%; in the experiment on Rattus norvegicus [8] it was 19%. The “Decrease in blood pressure” value with Rattus norvegicus [9] amounted to 17%; with Rattus norvegicus [10] it was 14%. The molecule further had a Ki in experiment [6] of 8.3 nM. In the experiment on Rattus norvegicus [7], this molecule returned a 50% effective dose (ED50) of 1.65 µmol/kg. In the experiment filed under Oryctolagus cuniculus (Oryctolagus cuniculus, Aorta), the Kb amounted to 5.3 nM.
Turning to `CCCCC1=NC(C)=C(C(=O)OCC)C(C)N1Cc1ccc(-c2ccccc2C(=O)O)cc1` (stereo unspecified), affinity in experiment [6] was put at a Ki of 990 nM. This molecule registered an antagonist dissociation constant (Kb) in the experiment listed under Oryctolagus cuniculus (Oryctolagus cuniculus, Aorta) of 660 nM.
The corresponding values for `CCCCc1nc(-c2ccccc2)c(C(=O)OCC)c(=O)n1Cc1ccc(-c2ccccc2C(=O)O)cc1` are 1600 nM and 140 nM.
In experiment [6], `CCCCC1=NC(c2ccccc2)=C(C(=O)OCC)C(C)N1Cc1ccc(-c2ccccc2C(=O)O)cc1` (stereo unspecified) showed a Ki of 850 nM. Also, the antagonist equilibrium constant (Kb) in the experiment listed under Oryctolagus cuniculus (Oryctolagus cuniculus, Aorta) is 630 nM.
As to `CCCCC1=NC(C)(C)C(C(=O)OCC)=C(Cl)N1Cc1ccc(-c2ccccc2C(=O)O)cc1`, the inhibition constant Ki in experiment [6] came to 58 nM. In the experiment listed under Oryctolagus cuniculus (Oryctolagus cuniculus, Aorta), this molecule displayed a Kb of 23 nM.
With `CCCCc1nc(C)c(C(=O)OCC)c(=O)n1Cc1ccc(-c2ccccc2C(=O)O)cc1`, the inhibition constant (Ki) in [6] was 150 nM. In the experiment filed under Oryctolagus cuniculus (Oryctolagus cuniculus, Aorta), this molecule showed an antagonist dissociation constant (Kb) of 95 nM.
As for `CCCCC1=NC(C)(C)C(C(=O)OCC)=C(Cl)N1Cc1ccc(-c2ccccc2-c2nn[nH]n2)cc1`, the “Decrease in blood pressure” value came to 3% in the experiment on Rattus norvegicus [3], 2% in the experiment on Rattus norvegicus [4], 5% in the experiment on Rattus norvegicus [11] and 4% with Rattus norvegicus [8]. The same molecule displayed a Ki in experiment [6] of 1.1 nM. The same molecule showed a median effective dose (ED50) with Rattus norvegicus [7] of 2.4 µmol/kg. The molecule also yielded an antagonist equilibrium constant (Kb) in the experiment filed under Oryctolagus cuniculus (Oryctolagus cuniculus, Aorta) of 24 nM.
In [6], `CCCCc1ncc(C(=O)OCC)c(=O)n1Cc1ccc(-c2ccccc2C(=O)O)cc1` registered an inhibition constant Ki of 82 nM. The molecule also had a Kb in the experiment listed under Oryctolagus cuniculus (Oryctolagus cuniculus, Aorta) of 610 nM.
The corresponding values for `CCCCC1=NC(Cl)=C(C(=O)OCC)C(C)N1Cc1ccc(-c2ccccc2C(=O)O)cc1` (stereo unspecified) are 41 nM and 70 nM.
Take `CCCCC1=NC(Cl)=C(C(=O)OCC)C(c2ccccc2)N1Cc1ccc(-c2ccccc2C(=O)O)cc1` (stereo unspecified): the Kb in the experiment filed under Oryctolagus cuniculus (Oryctolagus cuniculus, Aorta) came out at 1000 nM.
Take `CCCCC1=NC(Cl)=C(C(=O)O)C(C)N1Cc1ccc(-c2ccccc2-c2nn[nH]n2)cc1` (stereo unspecified): the “Decrease in blood pressure” value in the experiment with Rattus norvegicus [3] is given as 0%; in the experiment on Rattus norvegicus [4], 1%; in the experiment with Rattus norvegicus [11], 8%; in the experiment on Rattus norvegicus [8], 2%. The same molecule gave an inhibitory constant (Ki) in experiment [6] of 1 nM. The molecule further showed a 50% effective dose (ED50) in the experiment on Rattus norvegicus [7] of 0.076 µmol/kg. The molecule further registered an antagonist dissociation constant (Kb) in the experiment listed under Oryctolagus cuniculus (Oryctolagus cuniculus, Aorta) of 0.45 nM.
`CCCCC1=NC(c2ccc(Cl)cc2)=C(C(=O)OCC)C(C)N1Cc1ccc(-c2ccccc2C(=O)O)cc1` (stereo unspecified) returned an inhibitory constant (Ki) in experiment [6] of 190 nM. The molecule also yielded an antagonist equilibrium constant (Kb) in the experiment filed under Oryctolagus cuniculus (Oryctolagus cuniculus, Aorta) of 520 nM.
For the molecule `CCCCc1nc(Cl)c(CO)n1Cc1ccc(-c2ccccc2-c2nnn[n-]2)cc1.[K+]` [LOSARTAN POTASSIUM], the “Decrease in blood pressure” value with Rattus norvegicus [12] is 35%; with Rattus norvegicus [5], 31%; in the experiment on Rattus norvegicus [13] it was 13%; in the experiment on Rattus norvegicus [14], 37% and 22%; with Rattus norvegicus [15] it was 20%; in the experiment with Rattus norvegicus [16], 38% and 24%. This molecule also gave a 50% effective dose (ED50) with Rattus norvegicus [7] of 1.8 µmol/kg. Further, in the experiment filed under Oryctolagus cuniculus, the Kb worked out at 2.6 nM.
In turn, `CCCCc1nc(Cl)c(CO)n1Cc1ccc(-c2ccccc2-c2nnn[nH]2)cc1` [LOSARTAN] yielded a Kb in the experiment filed under Oryctolagus cuniculus of 86 nM.
